Laboratory results as given in ChEMBL document CHEMBL4610112, “Novel Pyrrolopyridone Bromodomain and Extra-Terminal Motif (BET) Inhibitors Effective in Endocrine-Resistant ER+ Breast Cancer with Acquired Resistance to Fulvestrant and Palbociclib” (J Med Chem, 2020).
Values belong to the compound of their own block, whether it stands above or below them.

What was measured:
[1] = Induction of thrombocytopenia in rat assessed as platelet count […] at 3 mg/kg, po administered daily for 10 days (reference value: […]); type: organism-based; conditions: in vivo, 240 h
[2] = Toxicity in human MCF7:TAM1 cells xenografted ovariectomized athymic Nude-Foxn1 mouse assessed as effect on body weight at 50 mg/kg/day, po administered via gavage for 4 weeks; type: organism-based; conditions: in vivo, 672 h
Outline: (§1)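 MCF-7:TAM1 tumors established in 4–6-week-old female ovariectomized athymic nude mice (nude/Foxn1) given tamoxifen 1.5 mg/mouse daily. […] Body weight tracked against pretreatment, with overt toxicity signs observed. Vehicle and tamoxifen (1.5 mg/mouse/day po) groups as comparators.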

MCF7:TAM1 = assay: Antitumor activity against human MCF7:TAM1 cells xenografted in ovariectomized athymic Nude-Foxn1 mouse assessed as tumor growth inhibition at 30 mg/kg/day, po administered via gavage for 4 weeks relative to control; type: functional; conditions: 672 h, read-out: TGI
Outline: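 MCF-7:Tam1 tumours established in 4–6 week old female ovariectomized athymic nude mice given daily tamoxifen 1.5 mg/mouse. […] Fulvestrant 1 (mg/mouse)/week sc. Tumour volume measured weekly by calipers as length × width² × π/6.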

[3] = AUC in CD1 mouse at 30 mg/kg, po by LC-MS/MS analysis; type: ADME, organism-based; conditions: in vivo
Outline: (§2)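 HCl salt dosed to CD1 mice iv (1 mg/mL) or by oral gavage (3 mg/mL) in 30% PEG400/70% (10% HP-β-CD in water) (v/v). Blood sampled at 0, 0.0833 (iv only), 0.25, 0.5, 1, 2, 4, 8 and 24 h, n = 3 per time point. Plasma levels measured by LC/MS/MS.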

[4] = Volume of distribution at steady state in CD1 mouse at 5 mg/kg, iv by LC-MS/MS analysis; type: ADME, organism-based; conditions: in vivo
Outline: (§3)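 HCl salt dosed to CD1 mice in 30% PEG400/70% (10% HP-β-CD in water) (v/v), at 1 mg/mL for iv (5 mg/kg) or 3 mg/mL for oral gavage (30 mg/kg). Blood sampled at 0, 0.0833 (iv only), 0.25, 0.5, 1, 2, 4, 8 and 24 h, n = 3 per time point. Plasma levels measured by LC/MS/MS.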

CYP2A6 = CYP2A6 (Homo sapiens, UniProt P11509); assay: Inhibition of human CYP2A6 at 10 uM; type: ADME
Sequence of CYP2A6 (P11509 whole entry): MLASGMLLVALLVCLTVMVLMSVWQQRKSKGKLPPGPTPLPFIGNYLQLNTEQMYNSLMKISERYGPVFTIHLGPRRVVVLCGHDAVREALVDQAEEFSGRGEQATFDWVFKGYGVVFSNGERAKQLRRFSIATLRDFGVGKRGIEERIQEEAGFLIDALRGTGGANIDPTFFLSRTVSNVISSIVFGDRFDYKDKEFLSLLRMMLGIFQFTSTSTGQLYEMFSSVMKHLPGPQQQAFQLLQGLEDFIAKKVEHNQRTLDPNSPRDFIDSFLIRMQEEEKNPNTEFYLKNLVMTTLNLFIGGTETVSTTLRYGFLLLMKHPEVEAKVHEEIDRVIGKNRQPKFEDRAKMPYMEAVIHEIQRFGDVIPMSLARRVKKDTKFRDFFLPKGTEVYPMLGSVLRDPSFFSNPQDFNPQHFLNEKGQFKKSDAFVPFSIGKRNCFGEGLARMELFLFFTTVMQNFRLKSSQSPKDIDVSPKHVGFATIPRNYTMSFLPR

[5] = Intrinsic clearance in human hepatocytes assessed per million cells; type: ADME, cell-based, Hepatocyte; conditions: read-out: CLH
[6] = Protein binding in plasma (unknown origin); type: ADME, cell-free; conditions: human
Outline: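 Protein binding reported as percent bound, ketoconazole as reference compound. Run by a contract lab.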

CYP2D6 = CYP2D6 (Homo sapiens, UniProt P10635); assay: Inhibition of human CYP2D6 at 10 uM; type: ADME
Sequence of CYP2D6 (P10635 whole entry): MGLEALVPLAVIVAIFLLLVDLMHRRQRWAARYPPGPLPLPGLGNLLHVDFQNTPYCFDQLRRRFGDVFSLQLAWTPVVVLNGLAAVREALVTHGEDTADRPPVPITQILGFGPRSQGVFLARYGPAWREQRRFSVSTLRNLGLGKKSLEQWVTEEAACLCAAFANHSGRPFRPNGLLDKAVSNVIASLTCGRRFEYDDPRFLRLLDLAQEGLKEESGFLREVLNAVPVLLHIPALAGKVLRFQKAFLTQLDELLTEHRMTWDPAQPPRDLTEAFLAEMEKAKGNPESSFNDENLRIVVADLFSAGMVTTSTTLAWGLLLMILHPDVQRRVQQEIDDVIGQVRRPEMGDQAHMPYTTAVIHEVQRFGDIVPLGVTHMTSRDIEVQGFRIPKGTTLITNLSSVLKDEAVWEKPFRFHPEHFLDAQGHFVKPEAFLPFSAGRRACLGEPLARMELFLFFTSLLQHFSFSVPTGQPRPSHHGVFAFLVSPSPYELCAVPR

[7] = Clearance in CD1 mouse at 5 mg/kg, iv by LC-MS/MS analysis; type: ADME, organism-based; conditions: in vivo; outline: as §2
[8] = Oral bioavailability in CD1 mouse at 30 mg/kg by LC-MS/MS analysis; type: ADME, organism-based; conditions: in vivo; outline: as §3
[9] = Kinetic solubility of the compound in pH 7.4 PBS buffer; type: physicochemical; conditions: read-out: Kinetic_solubility
Outline: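 Kinetic solubility in PBS at pH 7.4, progesterone as reference compound. Run by a contract lab.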

[10] = molecular target: Voltage-gated inwardly rectifying potassium channel KCNH2 (Homo sapiens, UniProt Q12809); assay: Inhibition of human ERG stably expressed in HEK293 cells; type: cell-based
Sequence of Voltage-gated inwardly rectifying potassium channel KCNH2 (Q12809 whole entry): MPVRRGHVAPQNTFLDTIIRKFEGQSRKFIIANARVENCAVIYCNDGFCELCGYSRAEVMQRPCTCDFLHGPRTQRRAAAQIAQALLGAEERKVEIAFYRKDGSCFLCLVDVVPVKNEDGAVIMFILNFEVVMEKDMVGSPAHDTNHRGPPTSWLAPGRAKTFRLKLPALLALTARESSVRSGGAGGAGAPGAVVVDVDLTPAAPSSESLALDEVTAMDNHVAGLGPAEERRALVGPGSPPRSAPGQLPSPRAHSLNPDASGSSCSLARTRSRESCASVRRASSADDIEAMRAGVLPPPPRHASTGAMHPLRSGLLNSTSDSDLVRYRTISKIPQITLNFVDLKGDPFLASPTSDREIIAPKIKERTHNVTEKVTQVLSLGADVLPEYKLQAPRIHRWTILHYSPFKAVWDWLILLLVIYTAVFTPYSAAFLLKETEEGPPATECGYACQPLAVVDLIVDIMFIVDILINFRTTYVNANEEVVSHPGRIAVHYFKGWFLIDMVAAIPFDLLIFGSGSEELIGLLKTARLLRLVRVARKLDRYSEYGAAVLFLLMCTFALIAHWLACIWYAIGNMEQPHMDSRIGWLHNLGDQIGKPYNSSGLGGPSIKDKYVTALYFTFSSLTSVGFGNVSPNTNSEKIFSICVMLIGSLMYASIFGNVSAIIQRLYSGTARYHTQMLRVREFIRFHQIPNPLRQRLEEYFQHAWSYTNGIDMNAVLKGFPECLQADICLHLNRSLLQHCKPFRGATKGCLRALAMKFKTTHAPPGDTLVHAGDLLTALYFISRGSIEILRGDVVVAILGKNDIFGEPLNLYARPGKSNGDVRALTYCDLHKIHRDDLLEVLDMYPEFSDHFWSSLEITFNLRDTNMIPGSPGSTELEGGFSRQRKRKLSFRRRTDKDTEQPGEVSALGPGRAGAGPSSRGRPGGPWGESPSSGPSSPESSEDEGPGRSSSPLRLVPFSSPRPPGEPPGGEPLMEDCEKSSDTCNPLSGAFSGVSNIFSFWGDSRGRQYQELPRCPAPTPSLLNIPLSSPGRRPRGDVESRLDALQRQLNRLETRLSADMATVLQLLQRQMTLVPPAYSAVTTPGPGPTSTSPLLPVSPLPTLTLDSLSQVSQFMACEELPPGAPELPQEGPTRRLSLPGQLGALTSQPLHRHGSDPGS
Outline: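 hERG inhibition measured in HEK293 cells stably transfected with the hERG gene, IC50 determined, dofetilide as positive control. Run by a contract lab.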

[11] = Tmax in CD1 mouse at 30 mg/kg, po by LC-MS/MS analysis; type: ADME, organism-based; conditions: in vivo; outline: as §3
CYP2C19 = CYP2C19 (Homo sapiens, UniProt P33261); assay: Inhibition of human CYP2C19 at 10 uM; type: ADME
Sequence of CYP2C19 (P33261 whole entry): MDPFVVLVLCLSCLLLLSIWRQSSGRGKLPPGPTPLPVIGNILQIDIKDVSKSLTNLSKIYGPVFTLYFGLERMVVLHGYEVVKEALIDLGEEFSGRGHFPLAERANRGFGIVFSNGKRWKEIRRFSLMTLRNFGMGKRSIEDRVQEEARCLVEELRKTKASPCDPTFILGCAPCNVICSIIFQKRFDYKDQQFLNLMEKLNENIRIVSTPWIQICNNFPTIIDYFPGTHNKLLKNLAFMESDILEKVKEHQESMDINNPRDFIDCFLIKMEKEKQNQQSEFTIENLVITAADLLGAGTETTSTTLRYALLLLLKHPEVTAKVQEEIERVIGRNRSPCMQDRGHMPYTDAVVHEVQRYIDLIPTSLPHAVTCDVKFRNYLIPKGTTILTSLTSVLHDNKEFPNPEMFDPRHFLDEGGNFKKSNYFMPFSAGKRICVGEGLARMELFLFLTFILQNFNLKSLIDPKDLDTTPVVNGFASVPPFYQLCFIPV

[12] = Half life in human hepatocytes; type: ADME, cell-based, Hepatocyte
[13] = Induction of thrombocytopenia in Sprague-Dawley rat assessed as platelet count […] at 25 mg/kg, po administered via gavage daily for 10 days (reference value: […]); type: organism-based; conditions: in vivo, 240 h
CYP2C9 = CYP2C9 (Homo sapiens, UniProt P11712); assay: Inhibition of human CYP2C9 at 10 uM; type: ADME
Sequence of CYP2C9 (P11712 whole entry): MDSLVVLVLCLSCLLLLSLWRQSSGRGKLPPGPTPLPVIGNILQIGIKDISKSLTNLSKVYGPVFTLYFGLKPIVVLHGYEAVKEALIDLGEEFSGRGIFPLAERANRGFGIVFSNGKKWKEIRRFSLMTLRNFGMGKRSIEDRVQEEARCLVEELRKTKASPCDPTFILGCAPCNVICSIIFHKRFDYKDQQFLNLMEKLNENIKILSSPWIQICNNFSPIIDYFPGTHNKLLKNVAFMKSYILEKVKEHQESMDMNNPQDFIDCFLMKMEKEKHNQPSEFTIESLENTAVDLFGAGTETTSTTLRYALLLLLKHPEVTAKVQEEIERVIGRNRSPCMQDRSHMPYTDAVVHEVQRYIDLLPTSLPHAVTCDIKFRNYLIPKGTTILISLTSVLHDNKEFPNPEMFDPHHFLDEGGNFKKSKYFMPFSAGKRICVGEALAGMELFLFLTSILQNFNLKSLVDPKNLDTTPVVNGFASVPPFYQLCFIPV

CYP1A2 = CYP1A2 (Homo sapiens, UniProt P05177); assay: Inhibition of human CYP1A2 at 10 uM; type: ADME
Sequence of CYP1A2 (P05177 whole entry): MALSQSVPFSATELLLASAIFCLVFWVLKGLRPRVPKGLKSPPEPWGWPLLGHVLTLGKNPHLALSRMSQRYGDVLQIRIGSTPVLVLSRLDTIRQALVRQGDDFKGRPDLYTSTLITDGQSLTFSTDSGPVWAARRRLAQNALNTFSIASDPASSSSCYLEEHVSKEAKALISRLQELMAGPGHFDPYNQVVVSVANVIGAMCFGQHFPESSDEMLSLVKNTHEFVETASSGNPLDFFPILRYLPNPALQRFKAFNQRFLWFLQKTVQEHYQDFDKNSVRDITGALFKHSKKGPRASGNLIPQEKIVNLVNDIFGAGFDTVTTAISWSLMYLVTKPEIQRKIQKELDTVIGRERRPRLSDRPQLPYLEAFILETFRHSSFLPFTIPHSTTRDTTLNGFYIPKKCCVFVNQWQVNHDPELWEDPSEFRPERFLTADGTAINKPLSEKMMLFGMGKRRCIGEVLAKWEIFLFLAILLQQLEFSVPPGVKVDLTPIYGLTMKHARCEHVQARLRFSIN

CYP3A4 = CYP3A4 (Homo sapiens, UniProt P08684); assay: Inhibition of human CYP3A4 at 10 uM; type: ADME
Sequence of CYP3A4 (P08684 whole entry): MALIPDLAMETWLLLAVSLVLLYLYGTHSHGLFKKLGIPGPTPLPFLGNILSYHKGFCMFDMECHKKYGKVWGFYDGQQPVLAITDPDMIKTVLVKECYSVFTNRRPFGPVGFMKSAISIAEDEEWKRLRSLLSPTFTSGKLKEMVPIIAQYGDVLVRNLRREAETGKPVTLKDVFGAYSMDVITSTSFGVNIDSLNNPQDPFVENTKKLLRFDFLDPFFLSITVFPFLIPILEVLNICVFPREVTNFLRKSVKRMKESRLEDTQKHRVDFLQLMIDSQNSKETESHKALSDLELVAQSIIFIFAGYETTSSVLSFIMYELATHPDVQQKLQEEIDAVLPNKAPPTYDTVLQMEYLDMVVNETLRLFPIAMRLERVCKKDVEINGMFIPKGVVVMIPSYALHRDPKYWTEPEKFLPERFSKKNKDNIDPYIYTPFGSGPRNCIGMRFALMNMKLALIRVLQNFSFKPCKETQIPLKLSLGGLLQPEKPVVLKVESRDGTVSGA

[14] = Toxicity in human MCF7:TAM1 cells xenografted ovariectomized athymic Nude-Foxn1 mouse assessed as adverse sign t at 50 mg/kg/day, po administered via gavage for 4 weeks; type: organism-based; conditions: in vivo, 672 h; outline: as §1
[15] = Cmax in CD1 mouse at 30 mg/kg, po by LC-MS/MS analysis; type: ADME, organism-based; set-up: dose 30 mg/kg, route oral; conditions: in vivo; outline: as §2
CYP2C8 = CYP2C8 (Homo sapiens, UniProt P10632); assay: Inhibition of human CYP2C8 at 10 uM; type: ADME
Sequence of CYP2C8 (P10632 whole entry): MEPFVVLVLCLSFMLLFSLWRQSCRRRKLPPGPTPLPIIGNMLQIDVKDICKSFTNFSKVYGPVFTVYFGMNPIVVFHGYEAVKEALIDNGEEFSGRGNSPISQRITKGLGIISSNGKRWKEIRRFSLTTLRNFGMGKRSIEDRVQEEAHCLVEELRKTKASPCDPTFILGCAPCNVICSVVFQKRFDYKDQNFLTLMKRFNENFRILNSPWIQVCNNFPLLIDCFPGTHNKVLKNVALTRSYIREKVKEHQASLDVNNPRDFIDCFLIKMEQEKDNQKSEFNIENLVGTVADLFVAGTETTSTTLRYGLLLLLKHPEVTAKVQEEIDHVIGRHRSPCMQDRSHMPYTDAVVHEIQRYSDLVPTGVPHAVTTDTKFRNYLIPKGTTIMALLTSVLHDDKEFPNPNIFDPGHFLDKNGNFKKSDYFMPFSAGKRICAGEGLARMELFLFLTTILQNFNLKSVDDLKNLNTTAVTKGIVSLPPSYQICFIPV

[16] = Half life in CD1 mouse at 5 mg/kg, iv by LC-MS/MS analysis; type: ADME, organism-based; conditions: in vivo; outline: as §2
[17] = Half life in CD1 mouse at 30 mg/kg, po by LC-MS/MS analysis; type: ADME, organism-based; conditions: in vivo; outline: as §2
[18] = AUC in CD1 mouse at 5 mg/kg, iv by LC-MS/MS analysis; type: ADME, organism-based; conditions: in vivo; outline: as §2

platelet count [1]: 173 10^3/µL
Structure (SMILES): CCS(=O)(=O)Nc1ccc(Oc2ccc(F)cc2F)c(-c2cn(C)c(=O)c3[nH]ccc23)c1 [MIVEBRESIB]

Structure (SMILES): CCS(=O)(=O)Nc1cc(-c2cn(C)c3c(=O)[nH]ccc23)cc2c1ccn2C(C)(c1ccccn1)c1ccccn1.Cl
Activity [2]: Non-Toxic
inhibition in vivo at 30 mg/kg/day (MCF7:TAM1): 106%
AUC [3]: 9598 ng·h/mL
Vdss [4]: 1.49 L/kg
inhibition at 10 µM (CYP2A6): 7.47%
hepatocyte CLint [5]: 6.86 µL/min/1e6 cells
PPB [6]: 97.98%
inhibition at 10 µM (CYP2D6): 14.5%
clearance [7]: 25.5 mL/min/kg
F [8]: 49%
solubility kinetic [9]: 73.4 µM
IC50 [10]: 29.3 µM
Tmax [11]: 0.25 h
inhibition at 10 µM (CYP2C19): 31.8%
t1/2 [12]: 3.37 h
platelet count [13]: 1050 10^3/µL
inhibition at 10 µM (CYP2C9): 30.7%
inhibition at 10 µM (CYP1A2): 2.29%
inhibition at 10 µM (CYP3A4): 50.6%
Activity [14]: Non-Toxic
Cmax [15]: 3090 ng/mL
inhibition at 10 µM (CYP2C8): 84.2%
t1/2 [16]: 1.95 h
t1/2 [17]: 2.9 h
AUC [18]: 3208 ng·h/mL
